Test results: ChEMBL document CHEMBL4311984, “Design and synthesis of H2S-donor hybrids: A new treatment for Alzheimer's disease?” (Eur J Med Chem, 2019)
Activity calls are given as the source filed them. The calls are words filed in the database; no cut-off is given here.

Legend:
[1] = tested on: BV-2; experiment: Induction of H2S generation in mouse BV2 cells at 100 uM after 45 mins by WSP-1 fluorescence dye based spectrofluorimetric analysis; assay type: functional, cell-based
Procedure, shortened: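 BV-2 cells, 72 × 10³/well, were seeded serum-free 24 h before the assay and loaded with WSP-1 for 30 min. Dye was then replaced with compound in HEPES-buffered saline, pH 7.4 (vehicle DMSO 1%). Fluorescence was recorded for 45 min, and total H₂S release was expressed as AUC of fluorescence index. Data are mean ± SE, n=9, with diallyl disulfide as reference donor.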

[2] = tested on: SH-SY5Y; experiment: Neuroprotection against amyloid beta (1 to 42 residues)-induced toxicity in human SH-SY5Y cells preincubated for 24 hrs followed by amyloid beta addition and measured after 4 hrs by MTT-based exocytosis assay; assay type: functional, cell-based
Procedure, shortened: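 Aβ1-42 was dissolved in hexafluoroisopropanol (1 mg/mL), sonicated, held 24 h at room temperature and lyophilised. SH-SY5Y cells, 3 × 10⁴/well, were pretreated 24 h with compound and then given Aβ1-42 oligomers for 4 h at 37 °C. MTT (0.5 mg/mL in HBSS) was applied for 1 h, granules were solubilised in 10% Tween-20, and absorbance read at 570 nm (ref 690).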

[3] = tested on: BV-2; experiment: Inhibition of LPS-induced nitric oxide in mouse BV2 cells assessed as reduction in intracellular nitric oxide level at 1 uM preincubated with compound for 1 hr followed by LPS addition and measured after 24 hrs by cell analyser based assay (reference value: 145.7 +/- 4.4%); assay type: functional
[4] = tested on: BV-2; experiment: Cytoprotection against LPS-induced cell damage in mouse BV2 cells assessed as increase in cell viability at 1 uM preincubated with compound for 1 hr followed by LPS addition and measured after 24 hrs by cell analyser based assay (reference value: 80.6 +/- 1.2%); assay type: functional
[5] = tested on: SH-SY5Y; experiment: Cytotoxicity against human SH-SY5Y cells assessed as cell viability up to 5 uM after 24 hrs by MTT assay; assay type: cell-based
Procedure, shortened: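 SH-SY5Y cells, 2 × 10⁴/well, were allowed 24 h to attach, then exposed for 24 h to a series of concentrations (1.25–40). MTT (0.5 mg/mL in HBSS) was applied for 2 h at 37 °C, and formazan was dissolved in isopropanol and read at 570 nm (ref 690 nm). Results are % viability versus untreated cells.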

[6] = tested on: BV-2; experiment: Antioxidant activity in mouse BV2 cells assessed as reduction in LPS-induced ROS release at 1 uM preincubated with compound for 1 hr followed by LPS addition and measured after 24 hrs by cell analyser based assay (reference value: 154 +/- 3.8%); assay type: functional; set-up: scale not given: the % may be the effect or the level left
[7] = tested on: BV-2; experiment: Cytoprotection against LPS-induced cell damage in mouse BV2 cells assessed as cell viability at 1 uM preincubated with compound for 1 hr followed by LPS addition and measured after 24 hrs by cell analyser based assay (reference value: 80.6 +/- 1.2%); assay type: functional; conditions: read-out: Activity
[8] = tested on: BV-2; experiment: Antioxidant activity in mouse BV2 cells assessed as effect on LPS-induced ROS release at 1 uM preincubated with compound for 1 hr followed by LPS addition and measured after 24 hrs by cell analyser based assay (reference value: 154 +/- 3.8%); assay type: functional
[9] = tested on: SH-SY5Y; experiment: Antioxidant activity in human SH-SY5Y cells assessed as inhibition of tert-butyl hydroperoxide-induced intracellular ROS generation at 5 uM preincubated with compound for 24 hrs followed by tert-butyl hydroperoxide addition after 30 mins by DCFH-DA dye based fluorescence assay; assay type: functional, cell-based
Procedure, shortened: (§1)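 SH-SY5Y cells, 2 × 10⁴/well, were allowed 24 h to attach, then given compound for 24 h at 37 °C. They were loaded with DCFH-DA ([…]) for 30 min at room temperature and then challenged with H₂O₂ or t-BuOOH, each at 50 µM, for 30 min. Results are percent inhibition of oxidant-induced ROS, mean ± SEM, n=3 independent experiments.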

[10] = tested on: BV-2; experiment: Inhibition of LPS-induced nitric oxide in mouse BV2 cells assessed as intracellular nitric oxide level at 1 uM preincubated with compound for 1 hr followed by LPS addition and measured after 24 hrs by cell analyser based assay (reference value: 145.7 +/- 4.4%); assay type: functional; set-up: scale not given: the % may be the effect or the level left
[11] = tested on: SH-SY5Y; experiment: Antioxidant activity in human SH-SY5Y cells assessed as increase in GSH level at 5 uM after 24 hrs by MCB-dye based fluorescence assay relative to control; assay type: functional
Procedure, shortened: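 SH-SY5Y cells, 2 × 10⁴/well, were allowed 24 h to attach, then given compound for 24 h at 37 °C in 5% CO₂. Medium was replaced with monochlorobimane for 30 min at 37 °C, and fluorescence read at ex 355/em 460 nm. Results are percent increase in GSH, mean ± SEM of three independent experiments.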

[12] = tested on: SH-SY5Y; experiment: Antioxidant activity in human SH-SY5Y cells assessed as inhibition of H2O2-induced intracellular ROS generation at 5 uM preincubated with compound for 24 hrs followed by H2O2 addition after 30 mins by DCFH-DA dye based fluorescence assay; assay type: functional, cell-based; procedure, shortened: as §1
[13] = molecular target: T1, Nuclear factor erythroid 2-related factor 2 (Homo sapiens) (UniProt Q16236); experiment: Activation of Nrf2 in human SH-SY5Y cells at 5 uM after 1 to 6 hrs by ELISA method; assay type: cell-based
T1 sequence (whole entry): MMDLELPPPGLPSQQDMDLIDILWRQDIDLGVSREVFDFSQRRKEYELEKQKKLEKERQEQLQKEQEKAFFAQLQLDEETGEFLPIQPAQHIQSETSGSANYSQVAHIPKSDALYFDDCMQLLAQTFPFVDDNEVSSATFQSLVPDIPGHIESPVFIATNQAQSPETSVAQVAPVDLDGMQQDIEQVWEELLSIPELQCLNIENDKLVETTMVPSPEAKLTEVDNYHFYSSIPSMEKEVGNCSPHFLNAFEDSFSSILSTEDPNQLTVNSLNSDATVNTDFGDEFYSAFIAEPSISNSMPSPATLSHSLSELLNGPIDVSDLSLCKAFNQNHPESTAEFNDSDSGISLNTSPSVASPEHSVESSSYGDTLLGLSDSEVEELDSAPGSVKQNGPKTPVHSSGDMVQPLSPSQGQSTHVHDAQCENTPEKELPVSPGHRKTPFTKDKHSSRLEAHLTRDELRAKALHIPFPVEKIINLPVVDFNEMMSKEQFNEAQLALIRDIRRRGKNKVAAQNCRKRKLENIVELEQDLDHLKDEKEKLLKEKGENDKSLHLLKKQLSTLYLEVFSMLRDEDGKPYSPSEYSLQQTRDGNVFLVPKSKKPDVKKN
Procedure, shortened: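 SH-SY5Y cells, 2 × 10⁶ per dish, exposed to compound for 1, 3 and 6 h at 37 °C in 5% CO₂. Nuclear extracts were then taken and active Nrf2 measured by DNA-binding ELISA (antibody recognises ARE-bound Nrf2). Results are fold increase over matched untreated cells, mean ± SEM of three independent experiments, two-way ANOVA with Bonferroni.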

## C=CCSSCC=C
[1]
  Activity: Active

## CCN(C)C(=O)Oc1cccc(CNC(=O)C[S+]([O-])CCCCN=C=S)c1 (stereo unspecified)
[2]
  Activity: inactive
[3]
  inhibition: Active
[1]
  Activity: Active
[4]
  Activity: Active
[5]
  Activity: Non-Toxic
[6]
  Activity: 30 - 35%

## CCN(C)C(=O)Oc1cccc(NC(=O)C[S+]([O-])CCCCN=C=S)c1 (stereo unspecified)
[2]
  Activity: inactive
[3]
  inhibition: Active
[1]
  Activity: Active
[4]
  Activity: Active
[5]
  Activity: Non-Toxic
[6]
  Activity: 30 - 35%

## CCN(C)C(=O)Oc1cccc([C@H](C)N(C)C)c1 [RIVASTIGMINE]
[7]
  viability at 1 µM: 84%
[3]
  inhibition: Active
[1]
  Activity: Active
[8]
  Activity: inactive

## CCN(C)C(=O)Oc1cccc(NC(=O)CSCCCCN=C=S)c1
[9]
  Activity: Active
[10]
  Activity: 114%
[11]
  Activity: 35.6%
[2]
  Activity: inactive
[12]
  Activity: Active
[13]
  Activity: Active
[7]
  viability at 1 µM: 93%
[3]
  inhibition: Active
[1]
  Activity: Active
[5]
  Activity: Non-Toxic
[6]
  Activity: 30 - 35%

## CCN(C)C(=O)Oc1cccc(CNC(=O)CSCCCCN=C=S)c1
[9]
  Activity: Active
[10]
  Activity: 125.9%
[11]
  Activity: 25.73%
[2]
  Activity: inactive
[12]
  Activity: Active
[13]
  Activity: inactive
[3]
  inhibition: Active
[1]
  Activity: Active
[4]
  Activity: Active
[5]
  Activity: Non-Toxic
[6]
  Activity: 30 - 35%

## CCN(C)C(=O)Oc1cccc(CCNC(=O)CSCCCCN=C=S)c1
[10]
  Activity: 98.8%
[2]
  Activity: inactive
[3]
  inhibition: Active
[1]
  Activity: Active
[4]
  Activity: Active
[5]
  Activity: Non-Toxic
[6]
  Activity: 30 - 35%

## CCN(C)C(=O)Oc1cccc(CCNC(=O)C[S+]([O-])CCCCN=C=S)c1 (stereo unspecified)
[2]
  Activity: inactive
[3]
  inhibition: Active
[1]
  Activity: Active
[5]
  Activity: Non-Toxic
[6]
  Activity: 30 - 35%
